Results on 1 compound are retold here after ChEMBL document CHEMBL3860044, “The Rational Design, Synthesis, and Antimicrobial Properties of Thiophene Derivatives That Inhibit Bacterial Histidine Kinases” (J Med Chem, 2016).

The subject of test [1] is Bacillus subtilis. In words: Inhibition of Bacillus subtilis cytoplasmic Walk CA domain (204 to 612 residues) autophosphorylation at 1 mM preincubated for 5 mins followed by [gamma-32P] ATP addition measured after 3 mins by SDS-PAGE based phosphor imaging method. Put shortly: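 Screen used cytoplasmic WalK fragments. 2 µM kinase in Epps buffer pH 8.5 with 20 mM MgCl2, 0.1 mM EDTA and 5% glycerol. Compound at 1 mM final in 10% DMSO, added 5 min before ATP (1 mM final including [γ-32P]ATP). Stopped with SDS loading buffer, run on SDS-PAGE, read by phosphorimaging.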

The nature of test [2]: Inhibition of Bacillus subtilis JH642 Hexa-his-tagged PhoR cytoplasmic domain (186 to 589 residues) autophosphorylation expressed in Escherichia coli BL21(DE3) preincubated for 5 mins followed by [gamma-32P] ATP addition measured after 8 to 60 mins by SDS-PAGE based phosphor imaging method. Details: species or system Bacillus subtilis subsp. subtilis str. JH642. Put shortly: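 His6-PhoR purified by Ni-NTA after IPTG induction (1 mM, 16 °C). For IC50: 0.5 µM kinase in Epps pH 8.5, MgCl2, EDTA, glycerol buffer; compound 0–800 µM (two-fold steps), DMSO held constant, 5 min before ATP at 2.5 µM final, cold:hot ratio 1:1. Stopped with SDS loading buffer after 60 min; SDS-PAGE, phosphorimaging, densitometry.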

A short description of test [3]: Inhibition of Bacillus subtilis JH642 Hexa-his-tagged ResE cytoplasmic domain (203 to 589 residues) autophosphorylation expressed in Escherichia coli BL21(DE3) preincubated for 5 mins followed by [gamma-32P] ATP addition measured after 8 to 60 mins by SDS-PAGE based phosphor imaging method. The arrangement: species or system Bacillus subtilis subsp. subtilis str. JH642. Put shortly: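 His6-ResE purified by Ni-NTA after IPTG induction (1 mM, 16 °C). For IC50: 0.5 µM kinase in Epps pH 8.5, MgCl2, EDTA, glycerol buffer; compound 0–800 µM (two-fold steps), DMSO held constant, 5 min before ATP at 2.5 µM final, cold:hot ratio 1:10. Stopped with SDS loading buffer after 8 min; SDS-PAGE, phosphorimaging, densitometry.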

Test [4] is described as follows: Inhibition of Enterococcus faecalis Hexa-his-tagged IreK autophosphorylation expressed in Escherichia coli BL21(DE3) preincubated for 5 mins followed by [gamma-32P] ATP addition measured after 15 mins by SDS-PAGE based phosphor imaging method. Put shortly:
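His6-IreK expressed in E. coli BL21(DE3) with IPTG at 16 °C and purified by Ni-NTA. Autophosphorylation run as for the histidine kinases: 0.5 µM kinase, 2.5 µM ATP with [γ-32P]ATP, compound 0–800 µM added before ATP.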

Test [5] relates to Bacillus subtilis. Description: Inhibition of Bacillus subtilis KinA autophosphorylation.
For the next test, the system named is Bacillus anthracis. Description: Antimicrobial activity against Bacillus anthracis 34F2 after 20 hrs by two fold serial broth dilution method. The following applies: 34F2, 20 h. In kind it is functional. Put shortly:
(§1)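 Two-fold serial broth dilution per CLSI in LB, BHI or THB broth, (3–7) × 10⁵ cfu/mL per well, compound 0.5 to 128 µg/mL, 20 h at 37 °C. MIC is the lowest concentration with no growth. For MBC (>99.99% kill), 10 µL from wells without growth are spotted on agar and read the next day as spots with fewer than 5 colonies.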
In general terms: Dilution methods test growth across graded concentrations, often in twofold steps.

The subject of test [6] is Streptococcus agalactiae. Description: Antimicrobial activity against Streptococcus agalactiae COH1 GBS after 20 hrs by two fold serial broth dilution method. It is filed as functional. Put shortly:
(§2)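 2-fold serial broth dilution per CLSI in LB, BHI or THB; inoculum (3–7) × 10⁵ cfu/mL; compound 0.5 to 128 µg/mL; 20 h at 37 °C. MIC taken as lowest concentration with no visible growth. For MBC (>99.99% kill), 10 µL from wells without growth spotted on agar; read next day as spots with fewer than 5 colonies.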

The next test deals with Listeria monocytogenes. Description: Antimicrobial activity against Listeria monocytogenes 10403S after 20 hrs by two fold serial broth dilution method. In kind it is functional. Put shortly:
as §2

Test [7] deals with Enterococcus faecalis. Description: Antimicrobial activity against Enterococcus faecalis V583 after 20 hrs by two fold serial broth dilution method. In kind it is functional. The following applies: V583, 20 h. Put shortly: as §2
The subject of test [8] is Escherichia coli. In words: Antimicrobial activity against Escherichia coli MG1655 after 20 hrs by two fold serial broth dilution method. In kind it is functional. The following applies: K-12 substr. MG1655, 20 h. Put shortly: as §1
The test system of test [9] is Staphylococcus aureus. In words: Bactericidal activity against methicillin-resistant Staphylococcus aureus USA300 TCH1516 after 20 hrs by two fold serial broth dilution method. It is filed as functional, USA300_TCH1516. Put shortly:
as §1

The subject of test [10] is Streptococcus agalactiae. In words: Bactericidal activity against Streptococcus agalactiae COH1 GBS after 20 hrs by two fold serial broth dilution method. It is filed as functional. Put shortly:
as §2

The test system of test [11] is Enterococcus faecalis. In words: Bactericidal activity against Enterococcus faecalis V583 after 20 hrs by two fold serial broth dilution method. It is filed as functional. Put shortly: as §2
Test [12] concerns Escherichia coli. Description: Bactericidal activity against Escherichia coli MG1655 after 20 hrs by two fold serial broth dilution method. In kind it is functional, K-12 substr. MG1655. Put shortly:
as §1

The test system of test [13] is Escherichia coli. In words: Inhibition of histidine kinase in amoxicillin-resistant Escherichia coli isolate G28 harboring beta-lactamase assessed as adjuvant activity for restoration of cefotaxime induced antibacterial activity by measuring cefotaxime MIC at 50 ug/ml by broth microdilution method (reference value: >16 ug/ml). Put shortly: (§3)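 Clinical resistant isolates and quality control strains (S. aureus ATCC 29213, E. coli ATCC 25922) are tested by EUCAST broth microdilution with a 10⁶ bacteria/mL inoculum, in triplicate, with or without a fixed adjuvant concentration. For MBC, the MIC dilution and at least two more concentrated dilutions are plated and CFU/mL counted.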

Test [14] has as its system Escherichia coli. In words: Inhibition of histidine kinase in cephalosporin-resistant Escherichia coli isolate ARS 108 harboring extended spectrum beta lactamase assessed as adjuvant activity for restoration of cefotaxime induced antibacterial activity by measuring cefotaxime MIC at 50 ug/ml by broth microdilution method (reference value: >16 ug/ml). Put shortly:
as §3

In test [15] the test system is Staphylococcus aureus. Description: Inhibition of histidine kinase in methicillin-resistant Staphylococcus aureus isolate C1BP13 assessed as adjuvant activity for restoration of penicillin G induced antibacterial activity by measuring penicillin G MIC at 50 ug/ml by broth microdilution method (reference value: >8 ug/ml). Put shortly: as §3
The subject of test [16] is Escherichia coli. In words: Inhibition of histidine kinase in cephalosporin-resistant/ESBL producing Escherichia coli isolate ARS 108 assessed as adjuvant activity for restoration of amoxicillin induced bactericidal activity by measuring amoxicillin MBC at 50 ug/ml by broth microdilution method (reference value: >16 ug/ml). Put shortly:
as §3

Test [17] deals with Escherichia coli. In words: Inhibition of histidine kinase in cephalosporin-resistant/ESBL producing Escherichia coli isolate ARS 108 assessed as adjuvant activity for restoration of cefotaxime induced bactericidal activity by measuring cefotaxime MBC at 50 ug/ml by broth microdilution method (reference value: >8 ug/ml). Put shortly: as §3
For test [18], the system named is Escherichia coli. Description: Inhibition of histidine kinase in ofloxacin-resistant Escherichia coli isolate G02 assessed as adjuvant activity for restoration of ofloxacin induced bactericidal activity by measuring ofloxacin MBC at 50 ug/ml by broth microdilution method (reference value: >8 ug/ml). Put shortly: as §3
In test [19] the test system is Staphylococcus aureus. In words: Inhibition of histidine kinase in methicillin-resistant Staphylococcus aureus isolate C1BP13 assessed as adjuvant activity for restoration of penicillin G induced bactericidal activity by measuring penicillin G MBC at 50 ug/ml by broth microdilution method (reference value: >8 ug/ml). Put shortly: as §3

By IC50 is commonly meant the point on the concentration scale where inhibition reaches its midpoint. Low readings indicate greater potency in that assay, high ones weaker potency in that assay.

Values after ≈ are worked out from the molar mass of the structure shown. Active and inactive are the calls of the source. The rule behind the calls is not given here. A value given as a limit tells only on which side of the number the result lay.

On to `O=[N+]([O-])c1ccc(-c2ccccc2O)s1`, for which the inhibition result in the test on Bacillus subtilis [1] and in the test with Bacillus subtilis [5] was “Active” throughout. Besides, the IC50 in [2] is 123 µM; in [3], 124 µM; in [4], over 800 µM. The MIC in the test with Bacillus anthracis stood at 7 µg/mL (≈ 31.6 µM); in the test with Streptococcus agalactiae [6] it was 16 µg/mL (≈ 72.3 µM); in the test on Listeria monocytogenes, 10 µg/mL (≈ 45.2 µM); against Enterococcus faecalis [7], 32 µg/mL (≈ 145 µM); against Escherichia coli [8], 32 µg/mL (≈ 145 µM); in the test with Escherichia coli [13] it was 0.03 µg/mL. The MIC in the test with Escherichia coli [14] was 0.03 µg/mL; in the test with Staphylococcus aureus [15], under 0.015 µg/mL. Besides, the MBC99.99 against Staphylococcus aureus [9] is 32 µg/mL (≈ 145 µM); with Streptococcus agalactiae [10], over 32 µg/mL; with Enterococcus faecalis [11], over 64 µg/mL; with Escherichia coli [12] it was 32 µg/mL (≈ 145 µM). The MBC with Escherichia coli [16] was over 16 µg/mL; in the test with Escherichia coli [17], over 8 µg/mL; with Escherichia coli [18], over 8 µg/mL; with Staphylococcus aureus [19], 4 µg/mL.
